Experiment [1] can be described thus: Inhibition of Sulfurihydrogenibium yellowstonense YO3AOP1 carbonic anhydrase preincubated for 15 mins by stopped-flow CO2 hydration assay. The procedure, abridged:
(§1)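 Initial rates of CA-catalysed CO2 hydration followed for 10–100 s with phenol red (0.2 mM) read at 557 nm, in 10–20 mM Hepes pH 7.5 with 20 mM Na2SO4 for ionic strength. CO2 1.7–17 mM. Inhibitors in water at 0.01 mM stock, diluted down to 0.01 nM. Enzyme and inhibitor preincubated at room temperature. Uncatalysed rates subtracted. Ki from non-linear least squares and Cheng–Prusoff, mean of at least three determinations.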

The nature of experiment [2]: Inhibition of Sulfurihydrogenibium azorense alpha-carbonic anhydrase preincubated for 15 mins by stopped-flow CO2 hydration assay. The procedure, abridged:
as §1

Regarding `CC(=O)C1=NN(c2ccc(S(N)(=O)=O)cc2)C(=C(C#N)C#N)S1`, the inhibition constant Ki amounted to 89.1 nM in experiment [1] and 116 nM in experiment [2].
On to `COc1ccc(C(=O)N/N=C(C)/C(Cl)=N/Nc2ccc(S(N)(=O)=O)cc2)cc1`, for which the results for the Ki in experiment [1] and in experiment [2] were 45.2 nM and 21.2 nM, respectively.
For the molecule `CC(=N\NC(=O)c1cccs1)/C(Cl)=N/Nc1ccc(S(N)(=O)=O)cc1`, the inhibitory constant (Ki) in experiment [1] stood at 6.4 nM; in experiment [2] it was 14.9 nM.
On to `CC(=N\NC(=O)c1ccccc1)/C(=N/Nc1ccc(S(N)(=O)=O)cc1)N1CCCCC1`, for which the values for the inhibition constant Ki in experiment [1] and in experiment [2] were 21.9 nM and 13.5 nM, respectively.
For `CC(=N\NC(=O)c1ccc(Cl)cc1)/C(=N/Nc1ccc(S(N)(=O)=O)cc1)N1CCCCC1` the same measures were 80.6 nM and 8.1 nM.
For `COc1ccc(C(=O)N/N=C(C)/C(=N/Nc2ccc(S(N)(=O)=O)cc2)N2CCCCC2)cc1` the same measures were 62.8 nM and 4 nM.
The corresponding values for `CC(=N\NC(=O)c1cccs1)/C(=N/Nc1ccc(S(N)(=O)=O)cc1)N1CCCCC1` are 20.5 nM and 0.77 nM.
For `CC(=N\NC(=O)c1ccccc1)/C(=N/Nc1ccc(S(N)(=O)=O)cc1)S(=O)(=O)c1ccccc1`, the Ki in experiment [1] turned out to be 42.9 nM; in experiment [2], 94.5 nM.
`CC(=N\NC(=O)c1ccc(Cl)cc1)/C(=N/Nc1ccc(S(N)(=O)=O)cc1)S(=O)(=O)c1ccccc1`: the Ki was found to be 68.3 nM in experiment [1] and 59.1 nM in experiment [2].
For `COc1ccc(C(=O)N/N=C(C)/C(=N/Nc2ccc(S(N)(=O)=O)cc2)S(=O)(=O)c2ccccc2)cc1`, the Ki in experiment [1] was 78.2 nM; in experiment [2], 169 nM.
For `CC(=N\NC(=O)c1cccs1)/C(=N/Nc1ccc(S(N)(=O)=O)cc1)S(=O)(=O)c1ccccc1` the same measures were 74.5 nM and 21.9 nM.
Take `Cc1nn2c(C)nnc2s/c1=N/Nc1ccc(S(N)(=O)=O)cc1`: the Ki in experiment [1] amounted to 28.3 nM; in experiment [2], 18.3 nM.
For `Cc1nn2c(-c3ccccc3)nnc2s/c1=N/Nc1ccc(S(N)(=O)=O)cc1` the same measures were 47.9 nM and 9.7 nM.
Turning to `CCOC(=O)/C(C#N)=C1\SC(C(C)=O)=NN1c1ccc(S(N)(=O)=O)cc1`, the results for the Ki in experiment [1] and in experiment [2] were 38.7 nM and 193 nM, respectively.
For `CC(=O)C1=NN(c2ccc(S(N)(=O)=O)cc2)/C(=C(\C#N)C(=O)c2ccccc2)S1` the same measures were 76.8 nM and 234 nM.
The corresponding values for `CC(=O)C1=NN(c2ccc(S(N)(=O)=O)cc2)/C(=C(\C#N)C(=O)Nc2ccc(S(N)(=O)=O)cc2)S1` are 71 nM and 101 nM.
For `CC(=N\NC(=O)c1ccccc1)/C(Cl)=N/Nc1ccc(S(N)(=O)=O)cc1` the same measures were 6.2 nM and 24.3 nM.
In the case of `CC(=N\NC(=O)c1ccc(Cl)cc1)/C(Cl)=N/Nc1ccc(S(N)(=O)=O)cc1`, the Ki in experiment [1] worked out at 51.1 nM; in experiment [2], 18.5 nM.
The corresponding values for `CC(=O)Nc1nnc(S(N)(=O)=O)s1` [ACETAZOLAMIDE] are […] and 0.9 nM.

The term Ki denotes the dissociation constant of the complex between target and ligand, obtained from inhibition or displacement.
